The text below walks through data of ChEMBL document CHEMBL2321860, “2-Arylpyrazolo[4,3-d]pyrimidin-7-amino derivatives as new potent and selective human A3 adenosine receptor antagonists. Molecular modeling studies and pharmacological evaluation” (J Med Chem, 2013).

Experiment [1] has as its target T1, Adenosine receptor A3 (Homo sapiens) (UniProt P0DMS8).
T1 sequence (whole entry): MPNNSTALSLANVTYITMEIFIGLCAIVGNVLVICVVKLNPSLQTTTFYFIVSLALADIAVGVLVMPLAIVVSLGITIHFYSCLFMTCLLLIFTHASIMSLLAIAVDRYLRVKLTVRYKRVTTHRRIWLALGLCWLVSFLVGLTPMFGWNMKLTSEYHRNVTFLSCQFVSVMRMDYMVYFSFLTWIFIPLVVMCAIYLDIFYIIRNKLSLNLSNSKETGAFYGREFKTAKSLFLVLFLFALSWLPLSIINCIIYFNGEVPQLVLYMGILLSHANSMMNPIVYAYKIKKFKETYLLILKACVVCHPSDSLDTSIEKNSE
As to the kind of experiment: Displacement of [125I]AB-MECA from human A3 adenosine receptor expressed in CHO cells at 1 uM after 60 mins by scintillation counting analysis. The format is cell-based. Put shortly:
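Human A3 CHO membranes (50 μg protein) incubated with 0.5 nM [125I]AB-MECA in 50 mM Tris-HCl, 10 mM MgCl2, 1 mM EDTA, pH 7.4, for 60 min at 37 °C. Nonspecific binding defined with 1 μM AB-MECA. Filtration then counting. Output is % inhibition at 1 μM.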

For experiment [2], the target named is T2, Adenosine receptor A2b (Homo sapiens) (UniProt P29275).
T2 sequence (whole entry): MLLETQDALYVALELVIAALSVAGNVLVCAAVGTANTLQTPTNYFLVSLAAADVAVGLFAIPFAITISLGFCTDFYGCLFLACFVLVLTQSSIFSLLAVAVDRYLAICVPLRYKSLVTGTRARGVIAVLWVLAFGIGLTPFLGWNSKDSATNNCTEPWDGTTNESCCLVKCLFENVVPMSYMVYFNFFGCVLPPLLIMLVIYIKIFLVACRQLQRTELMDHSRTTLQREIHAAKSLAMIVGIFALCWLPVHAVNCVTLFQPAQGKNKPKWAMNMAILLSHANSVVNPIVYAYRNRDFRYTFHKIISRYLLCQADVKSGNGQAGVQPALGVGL
In words: Inhibition of human A2B adenosine receptor transfected in CHO cells assessed as inhibition of NECA-induced cyclic AMP production at 1 uM after 10 mins by competitive protein binding assay. The format is cell-based. Put shortly: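 Human A2B CHO cells (1 × 10⁶/assay) preincubated 10 min at 37 °C in buffer with adenosine deaminase (2 IU/mL) and Ro 20-1724. Antagonist inhibition of 200 nM NECA-stimulated cAMP measured; reaction stopped with TCA. cAMP quantified by [3H]cAMP competition with adrenal binding protein. IC50 by sigmoid fit, mean SEM of four experiments; % inhibition at 1 μM.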

Experiment [3] has as its target T3, Adenosine receptor A1 (Homo sapiens) (UniProt P30542).
T3 sequence (whole entry): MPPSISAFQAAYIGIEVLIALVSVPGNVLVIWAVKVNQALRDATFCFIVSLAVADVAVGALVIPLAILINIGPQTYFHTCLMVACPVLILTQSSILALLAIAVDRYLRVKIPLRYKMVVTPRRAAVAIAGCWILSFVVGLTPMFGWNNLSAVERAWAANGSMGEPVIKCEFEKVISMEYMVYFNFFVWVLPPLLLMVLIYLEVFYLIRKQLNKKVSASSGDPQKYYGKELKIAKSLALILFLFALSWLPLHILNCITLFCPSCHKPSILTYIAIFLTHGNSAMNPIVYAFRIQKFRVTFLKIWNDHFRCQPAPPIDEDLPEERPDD
In words: Displacement of [3H]DPCPX from human A1 adenosine receptor expressed in CHO cells at 1 uM after 120 mins by scintillation counting analysis. The format is cell-based.

Experiment [4] addresses Adenosine receptor A2a (Homo sapiens, UniProt P29274). As to the kind of experiment: Displacement of [3H]ZM241385 from human A2A adenosine receptor expressed in CHO cells at 1 uM after 60 mins by scintillation counting analysis. The format is cell-based. The method, boiled down: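 Human A2A CHO membranes (50 μg protein) incubated with 1 nM [3H]ZM-241385 in 50 mM Tris-HCl, 10 mM MgCl2, pH 7.4, for 60 min at 4 °C, using 6–8 concentrations or 1 μM for % inhibition. Nonspecific binding defined with 1 μM ZM-241385. Ki via Cheng–Prusoff, mean SEM of four assays in duplicate.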

The target in experiment [5] is T4, Adenosine receptor A3 (Homo sapiens, UniProt P0DMS8).
T4 sequence (P0DMS8 whole entry): T1 sequence (whole entry)
In words: Inhibition of human A3 adenosine receptor transfected in CHO cells assessed as inhibition of forskolin-induced cyclic AMP production after 10 mins by competitive protein binding assay in presence of CI-IB-MECA. The format is functional, cell-based. The method, boiled down:
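Human A3 CHO cells (1 × 10⁶/assay) preincubated 10 min at 37 °C with adenosine deaminase and Ro 20-1724. Antagonist potency measured against 100 nM Cl-IB-MECA-mediated inhibition of 1 μM forskolin-stimulated cAMP. cAMP quantified by [3H]cAMP competition binding. IC50 by sigmoid regression, mean SEM of four experiments.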

The target in experiment [6] is T4, Adenosine receptor A3. As to the kind of experiment: Displacement of [125I]AB-MECA from human A3 adenosine receptor expressed in CHO cells after 60 mins by scintillation counting analysis. The format is cell-based.

Chain of Adenosine receptor A2a (P29274 whole entry): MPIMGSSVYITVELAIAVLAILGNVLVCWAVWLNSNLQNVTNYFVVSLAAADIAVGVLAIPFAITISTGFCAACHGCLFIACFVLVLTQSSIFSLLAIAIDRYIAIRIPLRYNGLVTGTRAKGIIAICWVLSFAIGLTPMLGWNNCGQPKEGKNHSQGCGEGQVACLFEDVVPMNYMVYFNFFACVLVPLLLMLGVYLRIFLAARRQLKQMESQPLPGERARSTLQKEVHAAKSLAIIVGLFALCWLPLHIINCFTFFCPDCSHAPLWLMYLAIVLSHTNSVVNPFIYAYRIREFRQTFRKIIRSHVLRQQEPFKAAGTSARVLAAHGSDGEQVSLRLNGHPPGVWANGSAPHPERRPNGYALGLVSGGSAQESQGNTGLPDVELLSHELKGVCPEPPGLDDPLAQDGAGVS

`Cc1nc(NC(=O)Nc2ccccc2)c2nn(-c3ccccc3)cc2n1`: the inhibition is 30% in experiment [1], 1% in experiment [2], 1% in experiment [3] and 1% in experiment [4].

`CC(=O)Nc1nc(-c2ccccc2)nc2cn(-c3ccccc3)nc12`: the IC50 in experiment [5] amounted to 103 nM. The molecule further gave a Ki in experiment [6] of 32 nM. Also, the inhibition in experiment [2] turned out to be 2%; in experiment [3], 5%; in experiment [4] it was 5%.

Consider `Cc1nc(NC(=O)NCc2ccccc2)c2nn(-c3ccccc3)cc2n1`, for which the inhibition in experiment [1] worked out at 1%; in experiment [2], 10%; in experiment [3], 26%; in experiment [4], 7%.

Consider `Cc1nc2cn(-c3ccccc3)nc2c(=O)[nH]1`, for which the inhibition in experiment [3] is 1%.

In the case of `COc1ccc(-n2cc3nc(C)nc(NC(=O)c4ccco4)c3n2)cc1`, in experiment [6], the affinity corresponds to a Ki of 45 nM. Besides, the figures for the inhibition in experiment [2], in experiment [3] and in experiment [4] were 1%, 6% and 6%, respectively.

As for `COc1ccc(-n2cc3nc(C)nc(NC(=O)c4ccccc4)c3n2)cc1`, the IC50 in experiment [5] turned out to be 128 nM. For the same molecule, the Ki in experiment [6] was 35 nM. The inhibition in experiment [2] was 1%; in experiment [3], 1%; in experiment [4], 7%.

On to `COc1ccc(-n2cc3nc(Cc4ccccc4)nc(N)c3n2)cc1`, for which the inhibition in experiment [1] was found to be 45%; in experiment [2] it was 33%; in experiment [3] it was 40%; in experiment [4], 37%.

In the case of `Cc1nc(N(C(=O)c2ccco2)C(=O)c2ccco2)c2nn(-c3ccccc3)cc2n1`, the affinity in experiment [6], expressed as Ki, was 33 nM. Moreover, the inhibition in experiment [2] came to 1%; in experiment [3], 4%; in experiment [4], 1%.

In turn, `COc1ccc(-n2cc3nc(-c4ccccc4)nc(N)c3n2)cc1` came in with a Ki in experiment [6] of 75 nM. Further, the inhibition in experiment [2] turned out to be 3%; in experiment [3] it was 12%; in experiment [4], 35%.

Consider `Cc1nc(N(C(=O)c2ccccc2)C(=O)c2ccccc2)c2nn(-c3ccccc3)cc2n1`, for which the IC50 in experiment [5] stood at 115 nM. The molecule further showed a Ki in experiment [6] of 33 nM. Further, the inhibition in experiment [2] was determined as 5%; in experiment [3], 6%; in experiment [4], 1%.

In the case of `O=C(c1ccco1)N(C(=O)c1ccco1)c1nc(-c2ccccc2)nc2cn(-c3ccccc3)nc12`, in experiment [6], affinity was put at a Ki of 75 nM. The figures for the inhibition in experiment [2], in experiment [3] and in experiment [4] were 1%, 3% and 1%, respectively.

In experiment [6], `COc1ccc(-n2cc3nc(C)nc(NC(C)=O)c3n2)cc1` returned a Ki of 100 nM. For the same molecule, the inhibition in experiment [2], in experiment [3] and in experiment [4] was 30% in each case.

As to `COc1ccc(-n2cc3nc(C)nc(NC(=O)Nc4ccccc4)c3n2)cc1`, the inhibition in experiment [1] was 1%; in experiment [2], 13%; in experiment [3] it was 5%; in experiment [4], 13%.

Molecule `COc1ccc(C(=O)Nc2nc(-c3ccccc3)nc3cn(-c4ccccc4)nc23)cc1` gave a Ki in experiment [6] of 7.3 nM. The inhibition in experiment [2] is 1%; in experiment [3], 3%; in experiment [4], 1%.

In turn, `O=C(Nc1nc(-c2ccccc2)nc2cn(-c3ccccc3)nc12)c1cccnc1` yielded a Ki in experiment [6] of 3.2 nM. The inhibition in experiment [2], in experiment [3] and in experiment [4] was 1% each time.

In the case of `COc1ccc(C(=O)Nc2nc(C)nc3cn(-c4ccccc4)nc23)cc1`, the inhibition was determined as 1% in experiment [2], 4% in experiment [3] and 1% in experiment [4].

Turning to `COc1ccc(-n2cc3nc(-c4ccccc4)nc(NC(C)=O)c3n2)cc1`, the Ki in experiment [6] worked out at 98 nM. In addition, the inhibition in experiment [2] is 1%; in experiment [3] it was 1%; in experiment [4] it was 11%.

As for `COc1ccc(-n2cc3nc(C)nc(NC(=O)NCc4ccccc4)c3n2)cc1`, the inhibition in experiment [1] was 6%; in experiment [2] it was 1%; in experiment [3] it was 8%; in experiment [4], 7%.

On to `O=C(Nc1nc(-c2ccccc2)nc2cn(-c3ccccc3)nc12)c1ccccc1`, for which the IC50 in experiment [5] was found to be 65 nM. Also, the Ki in experiment [6] worked out at 20 nM. Also, the inhibition in experiment [2] was found to be 2%; in experiment [3], 5%; in experiment [4], 5%.

With `O=C(Nc1nc(-c2ccccc2)nc2cn(-c3ccccc3)nc12)c1ccncc1`, the affinity in experiment [6], expressed as Ki, was 25 nM. Further, the inhibition in experiment [2], in experiment [3] and in experiment [4] was 1% throughout.

Molecule `Cc1nc(NC(=O)c2ccncc2)c2nn(-c3ccccc3)cc2n1` yielded a Ki in experiment [6] of 5.2 nM. Moreover, the values for the inhibition in experiment [3] and in experiment [4] were 12% and 1%, respectively.

As to `COc1ccc(-n2cc3nc(C)nc(N)c3n2)cc1`, the inhibition came to 38% in experiment [1], 2% in experiment [2], 30% in experiment [3] and 1% in experiment [4].

`Cc1nc(NC(=O)c2cccnc2)c2nn(-c3ccccc3)cc2n1`: the inhibitory constant (Ki) in experiment [6] worked out at 5.3 nM. For the same molecule, the figures for the inhibition in experiment [2], in experiment [3] and in experiment [4] were 1%, 12% and 1%, respectively.

In the case of `O=C(Nc1nc(-c2ccccc2)nc2cn(-c3ccccc3)nc12)c1ccco1`, the affinity in experiment [6] corresponds to a Ki of 24 nM. Moreover, the values for the inhibition in experiment [2], in experiment [3] and in experiment [4] were 1%, 11% and 1%, respectively.

Regarding `Cc1nc(NC(=O)c2ccco2)c2nn(-c3ccccc3)cc2n1`, in experiment [6], the affinity, expressed as Ki, was 20 nM. The inhibition in experiment [2] worked out at 1%; in experiment [3], 20%; in experiment [4] it was 1%.

Take `CC(=O)Nc1nc(C)nc2cn(-c3ccccc3)nc12`: the Ki in experiment [6] was 300 nM. Moreover, the results for the inhibition in experiment [2], in experiment [3] and in experiment [4] were 5%, 25% and 4%, respectively.

In experiment [6], `COc1ccc(-n2cc3nc(C)nc(NC(=O)Cc4ccccc4)c3n2)cc1` gave a Ki of 520 nM. Moreover, the inhibition turned out to be 11% in experiment [2], 9% in experiment [3] and 11% in experiment [4].
